Results pooled from the literature.
Each line is one published result; the experiments were not run side by side.
ABL1 F317I non-phosphorylated: Tyrosine-protein kinase ABL1, non-phosphorylated (ABL1, Homo sapiens, UniProt P00519, F317I)
ABL1 H396P phosphorylated: Tyrosine-protein kinase ABL1, phosphorylated (ABL1, Homo sapiens, UniProt P00519, H396P)
ABL1 F317I phosphorylated: Tyrosine-protein kinase ABL1, phosphorylated (ABL1, Homo sapiens, UniProt P00519, F317I)
ABL1 H396P: Tyrosine-protein kinase ABL1 (ABL1, Homo sapiens, UniProt P00519, H396P)
ABL1 T315I phosphorylated: Tyrosine-protein kinase ABL1, phosphorylated (ABL1, Homo sapiens, UniProt P00519, T315I)
ABL1 E255K phosphorylated: Tyrosine-protein kinase ABL1, phosphorylated (ABL1, Homo sapiens, UniProt P00519, E255K)
ABL1 phosphorylated: Tyrosine-protein kinase ABL1, phosphorylated (ABL1, Homo sapiens, UniProt P00519)
ABL1 non-phosphorylated: Tyrosine-protein kinase ABL1, non-phosphorylated (ABL1, Homo sapiens, UniProt P00519)
ABL1 F317L phosphorylated: Tyrosine-protein kinase ABL1, phosphorylated (ABL1, Homo sapiens, UniProt P00519, F317L)
ABL1 Y253F phosphorylated: Tyrosine-protein kinase ABL1, phosphorylated (ABL1, Homo sapiens, UniProt P00519, Y253F)
ABL1 M351T: Tyrosine-protein kinase ABL1 (ABL1, Homo sapiens, UniProt P00519, M351T)

`c1cncc(-c2cccc(Nc3nccc(NC4CCCCC4)n3)c2)c1` has a remaining binding of 100% (ABL1 F317I non-phosphorylated; binding, competition with immobilised ligand; 10 µM).
`CNC(=O)[C@@H]1CC[C@@H](n2c(-c3ccc4cnccc4c3)nc3ccc(C(=O)NCc4cccc(C(N)=O)c4)cc32)C1` has a remaining binding of 100% (ABL1 H396P phosphorylated; binding, competition with immobilised ligand; 1 µM).
The remaining binding of `O=C(O)[C@H]1[C@H](Cn2nnc3ccccc3c2=O)CC[C@@H]1C(=O)c1ccc(OCCC2CCOCC2)cc1` is reported as 100% (ABL1 F317I phosphorylated; binding; 1 µM).
`c1cnn2ncc(-c3ccnc(N4CCC45COC5)n3)c2c1` has a remaining binding of 66% (ABL1 H396P; binding; 1 µM).
`CCOCCn1cc(C(=O)Nc2ccc(-n3nc(-c4cccnc4)cc3C(F)(F)F)cn2)ccc1=O` gave a remaining binding of 96% (ABL1 T315I phosphorylated; cell-free assay, competition with immobilised ligand; 1 µM).
For `O=C(c1ccc(Nc2nccc(-c3cc4ccccc4s3)n2)cc1)N1CCC(N2CCCC2)CC1`, the remaining binding was 99% (ABL1 F317I phosphorylated; binding, competition with immobilised ligand; 1 µM).
The remaining binding of `C=CC(=O)N1CCC(C(=O)NCC(=O)N2CCN(c3nc(-c4cnc(N)nc4C(F)F)nc(N4CCOCC4)n3)CC2)CC1` is reported as 100% (Tyrosine-protein kinase ABL1, phosphorylated (ABL1, Homo sapiens, UniProt P00519, Q252H); binding, competition with immobilised ligand; 1 µM).
With `CCCCN(CCCC)C(=O)CN1C[C@H](c2cc(OC)c3c(c2)OCO3)[C@@H](C(=O)O)[C@@H]1CC(C)(C)CCC` the remaining binding was 98.5% (ABL1 F317I non-phosphorylated; binding, competition with immobilised ligand; 1 µM).
With `C[C@@H]1CCN(c2nccc(-c3cnn4ncccc34)n2)C1` the remaining binding was 88% (Tyrosine-protein kinase ABL1 (ABL1, Homo sapiens, UniProt P00519, Y253F); binding; 1 µM).
The remaining binding of `CO[C@@H](C)c1c(Nc2ccc([C@H](N(C)C(=O)C3CCS(=O)(=O)CC3)C(F)(F)F)cc2)cnc2cc(Cl)nn12` is reported as 100% (ABL1 F317I non-phosphorylated; binding, competition with immobilised ligand; 1 µM).
`CN(c1nccc(-c2cnn3ncccc23)n1)C1CC1` gave a remaining binding of 100% (Tyrosine-protein kinase ABL1 (ABL1, Homo sapiens, UniProt P00519, Q252H); binding; 1 µM).
`COc1ncc2cc3ccccc3nc2c1C#N` gave a remaining binding of 100% (Tyrosine-protein kinase ABL1, phosphorylated (ABL1, Homo sapiens, UniProt P00519, M351T); cell-free assay, competition with immobilised ligand; 5 µM).
`Cc1cnc(Nc2ccc(C(=O)N3CCC(N4CCCC4)CC3)cc2)nc1-c1cc2ccccc2s1` has a remaining binding of 1.4% (ABL1 E255K phosphorylated; binding, competition with immobilised ligand; 1 µM).
`CN(c1ccnc(CNc2nc(Nc3ccc4c(c3)CC(=O)N4)ncc2C(F)(F)F)n1)S(C)(=O)=O` gave a remaining binding of 40% (ABL1 phosphorylated; cell-free assay, competition with immobilised ligand; 1 µM).
For `CN1CCN(c2ccc(Nc3nccc(-c4ccccc4)n3)cc2C(F)(F)F)CC1`, the remaining binding was 100% (Tyrosine-protein kinase ABL1 (ABL1, Homo sapiens, UniProt P00519, F317I); binding; 10 µM).
For `CNCc1ccccc1-c1csc([C@@H](C)Nc2nc(C)nc3cc(OC)c(OC)cc23)c1`, the remaining binding was 100% (ABL1 F317I non-phosphorylated; binding, competition with immobilised ligand; 1 µM).
The remaining binding of `CC1CCCN1c1nccc(-c2cnn3ncccc23)n1` (centres unmarked) is reported as 97% (ABL1 non-phosphorylated; binding, competition with immobilised ligand; 1 µM).
For `C[C@@H](c1ccc(-n2cnc3c(N)ncnc32)cc1)N1CCc2nn(C)c(Cc3ccccc3)c2C1=O`, the remaining binding was 90% (ABL1 phosphorylated; binding, competition with immobilised ligand; 0.1 µM).
The remaining binding of `O=C(NCC1CCOCC1)c1n[nH]cc1NC(=O)c1c(F)cccc1F` is reported as 88% (ABL1 F317L phosphorylated; binding, competition with immobilised ligand; 1 µM).
`O=C(c1ccc(Nc2ncc(Cl)c(-c3cc4ccccc4s3)n2)cc1)N1CCC(N2CCCC2)CC1` has a remaining binding of 8% (ABL1 Y253F phosphorylated; binding, competition with immobilised ligand; 1 µM).
`CN(CCCC(F)(F)F)c1nccc(-c2cnn3ncccc23)n1` has a remaining binding of 95% (ABL1 H396P; binding; 1 µM).
`COc1cnc(Nc2cccc(S(N)(=O)=O)c2)nc1N1CCN(c2ccccc2)C(=O)C1` gave a remaining binding of 97% (ABL1 F317L phosphorylated; binding, competition with immobilised ligand; 1 µM).
The remaining binding of `O=C(Nc1c[nH]nc1C(=O)NC1CCNCC1)c1cc(F)cc(F)c1` is reported as 100% (ABL1 phosphorylated; binding, competition with immobilised ligand; 1 µM).
`Nc1ncc2c(n1)-c1c([nH]c3ccc(C#CC4CC4)cc13)CCCC2` gave a remaining binding of 93% (ABL1 H396P phosphorylated; binding, competition with immobilised ligand; 1 µM).
With `F[C@@H]1CCN(c2nccc(-c3cnn4ncccc34)n2)C1` the remaining binding was 100% (ABL1 M351T; binding; 1 µM).
`O=C(NCCCN1CCOCC1)c1ccc(Nc2ncc(Cl)c(-c3ccc(Cl)s3)n2)cc1` gave a remaining binding of 4.2% (Tyrosine-protein kinase ABL1, non-phosphorylated (ABL1, Homo sapiens, UniProt P00519, H396P); binding, competition with immobilised ligand; 1 µM).
`CN(C(=O)c1ccccc1)c1cc(N(C)c2ccc3c(c2)CCc2ccc(C(=O)NCCN4CCOCC4)cc2C3=O)ccc1F` has a remaining binding of 79% (ABL1 F317I non-phosphorylated; binding, competition with immobilised ligand; 1 µM).
For `O=C(c1ccc(Nc2ncc(Cl)c(-c3ccc(Cl)s3)n2)cc1)N1CCC(N2CCCC2)CC1`, the remaining binding was 1.1% (ABL1 T315I phosphorylated; binding, competition with immobilised ligand; 1 µM).
For `CC(C)(C)c1ccc(-c2nc(CBr)nn2-c2cccc(O)c2)cc1`, the remaining binding was 82% (ABL1 T315I phosphorylated; cell-free assay, competition with immobilised ligand; 10 µM).
The remaining binding of `CCN1CCN(Cc2ccc(C(=O)Nc3ccc(C)c(Oc4ccc5c(c4)CC(=O)N5)c3)cc2C(F)(F)F)CC1` is reported as 38% (ABL1 Y253F phosphorylated; binding, competition with immobilised ligand; 1 µM).
`COc1ccnn2ncc(-c3ccnc(N(C)C)n3)c12` has a remaining binding of 86% (Tyrosine-protein kinase ABL1 (ABL1, Homo sapiens, UniProt P00519, E255K); binding; 1 µM).
With `CO[C@H]1CC[C@H](CNc2ccc(S(=O)(=O)NC(=O)c3ccc(N4CCN(CC5=C(c6ccc(Cl)cc6)CC(C)(C)CC5)CC4)cc3Oc3cnc4[nH]ccc4c3)cc2[N+](=O)[O-])CC1` the remaining binding was 74% (ABL1 E255K phosphorylated; binding, competition with immobilised ligand; 1 µM).
With `N[C@@H]1CCN(c2nccc(-c3cnn4ncccc34)n2)C1` the remaining binding was 100% (ABL1 M351T; binding; 1 µM).
`O=C(NCCCN1CCOCC1)c1ccc(Nc2nccc(-c3cc4ccccc4s3)n2)cc1` has a remaining binding of 37% (ABL1 non-phosphorylated; binding, competition with immobilised ligand; 1 µM).
The remaining binding of `COc1cnc(Nc2cccc(S(N)(=O)=O)c2)nc1N1CCN(c2ccccc2)CC1` is reported as 78% (Tyrosine-protein kinase ABL1, non-phosphorylated (ABL1, Homo sapiens, UniProt P00519, Q252H); binding, competition with immobilised ligand; 1 µM).
